MBC data for 20 molecules are collected here from ChEMBL document CHEMBL1123582, “Substituted 2-(2-hydroxyphenyl)benzimidazoles as potential agents for the control of periodontal diseases” (1987).

Test [1] has as its system Aggregatibacter actinomycetemcomitans. Nature of the test: Evaluated for the in vitro minimum bactericidal concentration (MBC) against periopathogenic Actinobacillus actinomycetemcommitans bacteria; NE means not effective. It counts as functional, organism-based. Summed up: (§1)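 Tube dilution test against A. actinomycetemcomitans Y4, kept in Trypticase Soy Broth with excess CaCO3. Compound stocks of 1 mg/100 μL EtOH or Me2SO were diluted at least 100-fold into 3-fold series in Bacto Anaerobe broth. Each tube got 50 μL of log-phase inoculum at 10⁸ cfu/mL and was incubated at 37 °C under anaerobic 5% CO2/10% H2/85% Ar. Values are μg/mL, consistent across triplicates.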

Test [2] relates to Actinomyces viscosus. Nature of the test: Evaluated for the in vitro minimum bactericidal concentration (MBC) against periopathogenic Actinomycetes viscosus bacteria; NE means not effective. It counts as functional, organism-based. Summed up:
(§2)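 Tested against A. viscosus M100-2000, maintained in Trypticase Soy Broth with excess CaCO3, by tube dilution. EtOH or Me2SO stocks (1 mg/100 μL) were diluted at least 100-fold into 3-fold dilution series in Bacto Anaerobe broth. Tubes were seeded with 50 μL of 10⁸ cfu/mL log-phase culture and held at 37 °C in an anaerobic chamber (5% CO2, 10% H2, 85% Ar). Values are in μg/mL, consistent in triplicate.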

Test [3] has as its system Porphyromonas gingivalis. Nature of the test: Evaluated for the in vitro minimum bactericidal concentration (MBC) against periopathogenic Bacteroides gingivalis bacteria; NE means not effective. It counts as functional, organism-based. The procedure, abridged: (§3)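 B. gingivalis 381, maintained in Trypticase Soy Broth plus excess CaCO3, was assayed by tube dilution. Stocks of 1 mg/100 μL in EtOH or Me2SO were diluted 100-fold or more to give 3-fold dilutions in Bacto Anaerobe broth. Inoculum was 50 μL of log-phase culture at 10⁸ cfu/mL, with incubation at 37 °C anaerobically (5% CO2/10% H2/85% Ar). Concentrations are μg/mL, consistent for triplicate assays.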

In test [4] the test system is Aggregatibacter actinomycetemcomitans. In words: Evaluated for the in vitro minimum bactericidal concentration (MBC) against periopathogenic Actinobacillus actinomycetemcommitans bacteria. Format: functional. The procedure, abridged: as §1
The test system of test [5] is Actinomyces viscosus. Nature of the test: Evaluated for the in vitro minimum bactericidal concentration (MBC) against periopathogenic Actinomycetes viscosus bacteria. It counts as functional. Summed up: as §2
Test [6] has as its system Porphyromonas gingivalis. In words: Evaluated for the in vitro minimum bactericidal concentration (MBC) against periopathogenic Bacteroides gingivalis bacteria. Format: functional. The procedure, abridged:
as §3

Test [7] concerns Actinomyces viscosus. In words: Evaluated for the in vitro minimum bactericidal concentration (MBC) against periopathogenic Actinomycetes viscosus bacteria;NE means not effective. Format: functional, organism-based. The procedure, abridged:
as §2

In test [8] the test system is Actinomyces viscosus. In words: Evaluated for the in vitro minimum bactericidal concentration (MBC) against periopathogenic Actinomycetes viscosus bacteria. Format: functional. The procedure, abridged:
as §2

Converted amounts (≈) assume the structure as drawn. The source made the active and inactive calls. The calls are words filed in the database; no cut-off is given here.

As for `CCCCCCC(=O)c1ccc(O)c(-c2nc3cc(C)ccc3[nH]2)c1`, the MBC result (in test [1]; with Actinomyces viscosus [2]; with Porphyromonas gingivalis [3]) was “inactive” in each case.

Turning to `Oc1c(Br)cc(Br)cc1-c1nc2cc(Cl)ccc2[nH]1`, the MBC turned out to be 5 µg/mL (≈ 12.4 µM) in test [4], 0.5 µg/mL (≈ 1.24 µM) with Actinomyces viscosus [5] and 0.05 µg/mL (≈ 0.124 µM) against Porphyromonas gingivalis [6].

Consider `CCCCCCCC(=O)c1ccc(O)c(-c2nc3cc(Cl)ccc3[nH]2)c1`, for which the MBC result in the test with Actinomyces viscosus [2] is “inactive”.

Consider `CCCCCCC(=O)c1ccc(O)c(-c2nc3cc(Cl)ccc3[nH]2)c1`, for which the MBC result (in test [1]; in the test with Actinomyces viscosus [2]; with Porphyromonas gingivalis [3]) was “inactive” in each case.

On to `Cc1ccc2[nH]c(-c3ccccc3O)nc2c1`, for which the MBC (in test [4]; in the test on Porphyromonas gingivalis [6]) was 1 µg/mL (≈ 4.46 µM) in each case. Further, the MBC result in the test with Actinomyces viscosus [2] was “inactive”.

Take `Oc1ccccc1-c1nc2cc(C(F)(F)F)ccc2[nH]1`: the MBC entry (in test [1]; in the test with Actinomyces viscosus [7]) was “inactive” each time. Moreover, the MBC in the test with Porphyromonas gingivalis [6] was determined as 50 µg/mL (≈ 180 µM).

In the case of `CCCCCCCCC(=O)c1ccc(O)c(-c2nc3cc(C(F)(F)F)ccc3[nH]2)c1`, the MBC was found to be 0.5 µg/mL (≈ 1.19 µM) with Actinomyces viscosus [5] and 0.1 µg/mL (≈ 0.239 µM) in the test with Porphyromonas gingivalis [6].

On to `CCCCCC(=O)c1ccc(O)c(-c2nc3cc(C(F)(F)F)ccc3[nH]2)c1`, for which, in test [1], the MBC result was “inactive”. Besides, the MBC in the test on Actinomyces viscosus [5] was found to be 0.5 µg/mL (≈ 1.33 µM); against Porphyromonas gingivalis [6], 0.1 µg/mL (≈ 0.266 µM).

On to `CN(C)[C@@H]1C(O)=C(C(N)=O)C(=O)[C@@]2(O)C(O)=C3C(=O)c4c(O)cccc4[C@@](C)(O)[C@H]3C[C@@H]12` [TETRACYCLINE], for which the figures for the MBC (in test [4]; in the test with Actinomyces viscosus [5]; against Porphyromonas gingivalis [6]) were 0.5 µg/mL (≈ 1.13 µM), 0.5 µg/mL (≈ 1.13 µM) and 0.05 µg/mL (≈ 0.113 µM), respectively.

In the case of `CCCC(=O)c1ccc(O)c(-c2nc3cc(C(F)(F)F)ccc3[nH]2)c1`, the MBC in test [4] was determined as 5 µg/mL (≈ 14.4 µM); in the test on Actinomyces viscosus [5], 0.5 µg/mL (≈ 1.44 µM); against Porphyromonas gingivalis [6], 0.05 µg/mL (≈ 0.144 µM).

For the molecule `CCCCCCCCC(=O)c1ccc(O)c(-c2nc3cc(C)ccc3[nH]2)c1`, in test [1], the MBC result is “inactive”. The MBC in the test with Actinomyces viscosus [5] turned out to be 10 µg/mL (≈ 27.4 µM).

`CCCCCCCCC(=O)c1ccc(O)c(-c2nc3cc([N+](=O)[O-])ccc3[nH]2)c1`: the MBC entry (in test [1]; with Actinomyces viscosus [2]; in the test with Porphyromonas gingivalis [3]) was “inactive” each time.

Take `O=C(Nc1ccc(Br)cc1)c1cc(Br)cc(Br)c1O` [TRIBROMSALAN]: the MBC in test [4] turned out to be 0.5 µg/mL (≈ 1.11 µM); against Actinomyces viscosus [5], 1 µg/mL (≈ 2.22 µM); against Porphyromonas gingivalis [6], 0.05 µg/mL (≈ 0.111 µM).

Consider `CCCCC(=O)c1ccc(O)c(-c2nc3cc(C(F)(F)F)ccc3[nH]2)c1`, for which the MBC in the test with Actinomyces viscosus [8] and against Porphyromonas gingivalis [6] was 0.5 µg/mL (≈ 1.38 µM) throughout. Moreover, the MBC entry in test [1] is “inactive”.

With `CCCCCCCCCC(=O)c1ccc(O)c(-c2nc3cc(C(F)(F)F)ccc3[nH]2)c1`, the MBC entry (in test [1]; in the test with Actinomyces viscosus [2]; in the test on Porphyromonas gingivalis [3]) was “inactive” each time.

On to `CCCCCCCCC(=O)c1ccc(O)c(-c2nc3cc(Cl)ccc3[nH]2)c1`, for which the MBC entry (in test [1]; in the test with Actinomyces viscosus [2]; in the test with Porphyromonas gingivalis [3]) was “inactive” each time.

As for `CCCCCCCC(=O)c1ccc(O)c(-c2nc3cc(C(F)(F)F)ccc3[nH]2)c1`, in test [1], the MBC result was “inactive”. Also, the MBC in the test with Actinomyces viscosus [5] and against Porphyromonas gingivalis [6] was 0.5 µg/mL (≈ 1.24 µM) each time.

Consider `Oc1c(Br)cc(Br)cc1-c1nc2cc(C(F)(F)F)ccc2[nH]1`, for which the MBC is 1 µg/mL (≈ 2.29 µM) in test [4], 0.1 µg/mL (≈ 0.229 µM) against Actinomyces viscosus [5] and 0.05 µg/mL (≈ 0.115 µM) in the test on Porphyromonas gingivalis [6].

For the molecule `N=C(NCCCCCCNC(=N)NC(=N)Nc1ccc(Cl)cc1)NC(=N)Nc1ccc(Cl)cc1` [CHLORHEXIDINE], the MBC in test [4] was 0.5 µg/mL (≈ 0.989 µM); with Actinomyces viscosus [5], 0.5 µg/mL (≈ 0.989 µM); against Porphyromonas gingivalis [6], 0.05 µg/mL (≈ 0.0989 µM).

As to `CCCCCCC(=O)c1ccc(O)c(-c2nc3cc(C(F)(F)F)ccc3[nH]2)c1`, the MBC result in test [1] was “inactive”. The results for the MBC in the test with Actinomyces viscosus [5] and in the test with Porphyromonas gingivalis [6] were 0.5 µg/mL (≈ 1.28 µM) and 0.05 µg/mL (≈ 0.128 µM), respectively.
